From ChEMBL document CHEMBL4118255, “Synthesis and antibacterial evaluation of novel 11-O-aralkylcarbamoyl-3-O-descladinosylclarithromycin derivatives” (2018)
Values after ≈ are worked out from the molar mass of the structure shown.

How the values were obtained:
Type in all cases: functional
Staphylococcus aureus [1] = assay: Antibacterial activity against methicillin-resistant Staphylococcus aureus ATCC 43300 after 24 hrs by tube-dilution method; conditions: ATCC 43300, 24 h
In short: (§1)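 MIC determined by the NCCLS-recommended standard broth microdilution method against erythromycin-resistant S. pneumoniae strains (A22072 mef, B1 erm, AB11 erm plus mef) and methicillin-resistant S. aureus ATCC43300.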

Streptococcus pyogenes [2] = assay: Antibacterial activity against erythromycin-resistant Streptococcus pyogenes R1 after 24 hrs by tube-dilution method; conditions: R1, 24 h
Staphylococcus aureus [3] = assay: Antibacterial activity against erythromycin-susceptible Staphylococcus aureus ATCC 25923 after 24 hrs by […]; conditions: ATCC 25923, 24 h
Escherichia coli = assay: Antibacterial activity against penicillin-susceptible Escherichia coli ATCC 25922 incubated for 24 hrs by […]; conditions: ATCC 25922, 24 h
Streptococcus pneumoniae [4] = assay: Antibacterial activity against erythromycin-resistant Streptococcus pneumoniae B1 harboring ermB gene after 24 hrs by tube-dilution method; conditions: B1, 24 h; in short: as §1
Streptococcus pyogenes [5] = assay: Potency index, ratio of clarithromycin MIC to compound MIC for erythromycin-resistant Streptococcus pyogenes R1
Streptococcus pneumoniae [6] = assay: Antibacterial activity against erythromycin-resistant Streptococcus pneumoniae AB11 harboring ermB and mefA genes after 24 hrs by tube-dilution method; conditions: AB11, 24 h; in short: as §1
Streptococcus pyogenes [7] = assay: Potency index, ratio of azithromycin MIC to compound MIC for erythromycin-resistant Streptococcus pyogenes R1
Pseudomonas aeruginosa = assay: Antibacterial activity against penicillin-susceptible Pseudomonas aeruginosa ATCC 27853 incubated for 24 hrs by […]; conditions: ATCC 27853, 24 h
Streptococcus pyogenes [8] = assay: Antibacterial activity against erythromycin-susceptible Streptococcus pyogenes after 24 hrs […]
Bacillus subtilis = assay: Antibacterial activity against erythromycin-susceptible Bacillus subtilis ATCC 9372 after 24 hrs by tube-dilution method; conditions: ATCC 9372, 24 h
In short: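 MIC by standard NCCLS broth microdilution. Reference macrolides clarithromycin and azithromycin run alongside.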

Streptococcus pneumoniae [9] = assay: Antibacterial activity against erythromycin-resistant Streptococcus pneumoniae A22072 harboring mefA gene after 24 hrs by […]; conditions: A22072, 24 h
Streptococcus pneumoniae [10] = assay: Potency index, ratio of clarithromycin MIC to compound MIC for erythromycin-resistant Streptococcus pneumoniae B1 harboring ermB gene
Staphylococcus aureus [11] = assay: Potency index, ratio of azithromycin MIC to compound MIC for methicillin-resistant Staphylococcus aureus ATCC 43300
Streptococcus pneumoniae [12] = assay: Potency index, ratio of clarithromycin MIC to compound MIC for erythromycin-resistant Streptococcus pneumoniae A22072 harboring mefA gene
Streptococcus pneumoniae [13] = assay: Potency index, ratio of clarithromycin MIC to compound MIC for erythromycin-resistant Streptococcus pneumoniae AB11 harboring ermB and mefA gene
Streptococcus pneumoniae [14] = assay: Potency index, ratio of azithromycin MIC to compound MIC for erythromycin-resistant Streptococcus pneumoniae A22072 harboring mefA gene
Streptococcus pneumoniae [15] = assay: Potency index, ratio of azithromycin MIC to compound MIC for erythromycin-resistant Streptococcus pneumoniae AB11 harboring ermB and mefA gene
Staphylococcus aureus [16] = assay: Potency index, ratio of clarithromycin MIC to compound MIC for methicillin-resistant Staphylococcus aureus ATCC 43300
Streptococcus pneumoniae [17] = assay: Potency index, ratio of azithromycin MIC to compound MIC for erythromycin-resistant Streptococcus pneumoniae B1 harboring ermB gene

CC[C@H]1OC(=O)[C@H](C)[C@@H](OC(=O)Cc2cccnc2)[C@H](C)[C@@H](O[C@@H]2O[C@H](C)C[C@H](N(C)C)[C@H]2O)[C@](C)(OC)C[C@@H](C)C(=O)[C@H](C)[C@@H](OC(=O)NCCNC(=O)c2ccc(C3CCCCC3)cc2)[C@]1(C)O
MIC (Staphylococcus aureus [1]): 32 µg/mL (≈ 32.6 µM)
MIC (Streptococcus pyogenes [2]): 32 µg/mL (≈ 32.6 µM)
MIC (Staphylococcus aureus [3]): 2 µg/mL (≈ 2.04 µM)
MIC (Escherichia coli): 128 µg/mL (≈ 130 µM)
MIC (Streptococcus pneumoniae [4]): 64 µg/mL (≈ 65.2 µM)
Ratio (Streptococcus pyogenes [5]): 4
MIC (Streptococcus pneumoniae [6]): 32 µg/mL (≈ 32.6 µM)
Ratio (Streptococcus pyogenes [7]): 4
MIC (Pseudomonas aeruginosa): 128 µg/mL (≈ 130 µM)
MIC (Streptococcus pyogenes [8]): 0.5 µg/mL (≈ 0.51 µM)
MIC (Bacillus subtilis): 4 µg/mL (≈ 4.08 µM)
MIC (Streptococcus pneumoniae [9]): 1 µg/mL (≈ 1.02 µM)

CC[C@H]1OC(=O)[C@H](C)[C@@H](OC(=O)Cc2cccnc2)[C@H](C)[C@@H](O[C@@H]2O[C@H](C)C[C@H](N(C)C)[C@H]2O)[C@](C)(OC)C[C@@H](C)C(=O)[C@H](C)[C@@H](OC(=O)NCCNC(=O)c2ccc([N+](=O)[O-])cc2N)[C@]1(C)O
MIC (Staphylococcus aureus [1]): 64 µg/mL (≈ 66.7 µM)
MIC (Streptococcus pyogenes [2]): 128 µg/mL (≈ 133 µM)
Ratio (Streptococcus pneumoniae [10]): 8
Ratio (Staphylococcus aureus [11]): 4
MIC (Staphylococcus aureus [3]): 1 µg/mL (≈ 1.04 µM)
Ratio (Streptococcus pneumoniae [12]): 8
MIC (Escherichia coli): 64 µg/mL (≈ 66.7 µM)
Ratio (Streptococcus pneumoniae [13]): 32
Ratio (Streptococcus pneumoniae [14]): 16
Ratio (Streptococcus pneumoniae [15]): 32
MIC (Streptococcus pneumoniae [4]): 16 µg/mL (≈ 16.7 µM)
MIC (Streptococcus pneumoniae [6]): 4 µg/mL (≈ 4.17 µM)
MIC (Pseudomonas aeruginosa): 64 µg/mL (≈ 66.7 µM)
MIC (Streptococcus pyogenes [8]): 0.03 µg/mL (≈ 0.0313 µM)
Ratio (Staphylococcus aureus [16]): 4
Ratio (Streptococcus pneumoniae [17]): 8
MIC (Bacillus subtilis): 1 µg/mL (≈ 1.04 µM)
MIC (Streptococcus pneumoniae [9]): 0.25 µg/mL (≈ 0.261 µM)

CC[C@H]1OC(=O)[C@H](C)[C@@H](OC(=O)Cc2cccnc2)[C@H](C)[C@@H](O[C@@H]2O[C@H](C)C[C@H](N(C)C)[C@H]2O)[C@](C)(OC)C[C@@H](C)C(=O)[C@H](C)[C@@H](OC(=O)NCCNC(=O)c2cc([N+](=O)[O-])cc([N+](=O)[O-])c2)[C@]1(C)O
MIC (Staphylococcus aureus [1]): 64 µg/mL (≈ 64.7 µM)
MIC (Streptococcus pyogenes [2]): 128 µg/mL (≈ 129 µM)
MIC (Staphylococcus aureus [3]): 1 µg/mL (≈ 1.01 µM)
Ratio (Streptococcus pneumoniae [12]): 4
MIC (Escherichia coli): 64 µg/mL (≈ 64.7 µM)
Ratio (Streptococcus pneumoniae [13]): 32
Ratio (Streptococcus pneumoniae [14]): 8
Ratio (Streptococcus pneumoniae [15]): 32
MIC (Streptococcus pneumoniae [4]): 32 µg/mL (≈ 32.4 µM)
MIC (Streptococcus pneumoniae [6]): 4 µg/mL (≈ 4.04 µM)
MIC (Pseudomonas aeruginosa): 64 µg/mL (≈ 64.7 µM)
MIC (Streptococcus pyogenes [8]): 0.015 µg/mL (≈ 0.0152 µM)
MIC (Bacillus subtilis): 1 µg/mL (≈ 1.01 µM)
MIC (Streptococcus pneumoniae [9]): 0.5 µg/mL (≈ 0.506 µM)

CC[C@H]1OC(=O)[C@H](C)[C@@H](OC(=O)Cc2cccnc2)[C@H](C)[C@@H](O[C@@H]2O[C@H](C)C[C@H](N(C)C)[C@H]2O)[C@](C)(OC)C[C@@H](C)C(=O)[C@H](C)[C@@H](OC(=O)NCCNC(=O)C#Cc2cccc3ccccc23)[C@]1(C)O
MIC (Staphylococcus aureus [1]): 64 µg/mL (≈ 65.8 µM)
MIC (Streptococcus pyogenes [2]): 32 µg/mL (≈ 32.9 µM)
MIC (Staphylococcus aureus [3]): 4 µg/mL (≈ 4.11 µM)
MIC (Escherichia coli): > 128 µg/mL
MIC (Streptococcus pneumoniae [4]): 32 µg/mL (≈ 32.9 µM)
Ratio (Streptococcus pyogenes [5]): 4
MIC (Streptococcus pneumoniae [6]): 16 µg/mL (≈ 16.4 µM)
Ratio (Streptococcus pyogenes [7]): 4
MIC (Pseudomonas aeruginosa): > 128 µg/mL
MIC (Streptococcus pyogenes [8]): 0.125 µg/mL (≈ 0.128 µM)
MIC (Bacillus subtilis): 2 µg/mL (≈ 2.06 µM)
MIC (Streptococcus pneumoniae [9]): 1 µg/mL (≈ 1.03 µM)
